Laboratory results as given in publication PMC7680358 (European journal of medicinal chemistry, 2020).
Values after ≈ are worked out from the molar mass of the structure shown.

How the values were obtained:
[1] = tested on: S. saprophyticus ATCC 15305; test: MIC by broth microdilution; assay type: cell-based; conditions: Staphylococcus saprophyticus, ATCC15305, read-out: MIC SSAP
Outline: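 Broth microdilution per CLSI in cation-adjusted Mueller-Hinton broth (Staphylococcus spp.). Two-fold serial dilutions ran from 256 to 0.5 μg/mL, with an inoculum of ~5 × 10^5 CFU/mL. Plates were read after 20 h at 37 °C. MIC = lowest concentration with no observable growth.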

S. aureus ATCC 29213 = test: Cell content quantification; assay type: cell-based, Staphylococcus aureus; conditions: ¼ and ⅛ MIC, versus untreated control
Outline: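 S. aureus ATCC 29213 master culture was started at OD600 0.1 with shaking at 175 rpm, 37 °C. At OD600 0.2 (early log) it was split and dosed at ¼ and ⅛ MIC, with a drug-free control. Cells were harvested when the control reached OD600 0.6; other samples were taken at volumes adjusted to an OD600 equivalent of 0.6. 3 mL was pelleted at 5000 × g, 5 min, 4 °C, and DNA/RNA/protein co-extracted with a kit. DNA and RNA were read by fluorometric broad-range assays, protein by BCA. Triplicate.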

[2] = tested on: B. subtilis strain BS1048 (RpoC-GFP); test: Confocal fluorescence microscopy of GFP-tagged RNAP; assay type: cell-based; conditions: 8e added at ½ MIC, 15 min
Outline: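 BS1048 (RpoC-GFP) was plated on LB agar. […] 2.5 μL of culture was mounted on a fresh 1.2% agarose pad under a coverslip. Imaging used a confocal microscope with a 63×/1.3 oil objective and a mercury metal halide lamp.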

Question: Which results are given for `O=C(O)c1ccc(C(F)(F)F)cc1C(=O)c1ccc(Sc2ccc(Cl)c(Cl)c2)c([N+](=O)[O-])c1` [8e, 2-(4-((3,4-Dichlorophenyl)thio)-3-nitrobenzoyl)-4-(trifluoromethyl)benzoic acid]?
Answer: MIC [1]: 0.5 to 1 µg/mL (≈ 0.968 to 1.94 µM); Total RNA levels (S. aureus ATCC 29213): reducing the total levels of staphylococcal RNA in a dose-dependent manner; Total levels of DNA (S. aureus ATCC 29213): largely unaffected; Total levels of protein (S. aureus ATCC 29213): reduced the total levels of protein; Localization of GFP-tagged RNAP fluorescence [2]: delocalized from the nucleoid

Question: Which “Total RNA levels” value (S. aureus ATCC 29213) does the source give for `CO[C@H]1/C=C/O[C@@]2(C)Oc3c(C)c(O)c4c(O)c(c(/C=N/N5CCN(C)CC5)c(O)c4c3C2=O)NC(=O)/C(C)=C\C=C\[C@H](C)[C@H](O)[C@@H](C)[C@@H](O)[C@@H](C)[C@H](OC(C)=O)[C@@H]1C` [rifampicin, reference compound] here?
Answer: The value was “significantly reduced”.

Question: What about the “Total levels of DNA” value (S. aureus ATCC 29213) of the same compound?
Answer: Its value is “largely unaffected”.
